Screens deposited in PubChem BioAssay by The Scripps Research Institute Molecular Screening Center.
ABHD4 inh = ABHD4 inhibitors, primary screen, biochemical, fluorescence polarization, mouse | 370,000 compounds, 0.54% hits | inhibition, % at 8.92 µM | purified mABHD4, FP-Rh probe fluorescence polarization | (Lyso)-N-acylphosphatidylethanolamine lipase (Mus musculus), Q8VD66;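 active = inhibition exceeding the mean over every tested compound plus 3 SD, cut at about 30% in these data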;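 note: 0% = plate median of compound wells and 100% = S159A mutant with DMSO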
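system = mouse ABHD4 enzyme, wild type | medium = HEPES pH 7.0, NaCl, Pluronic buffer | also added = FP-Rh probe | incubation = Enzyme–compound pre-incubation 45 min, then probe 60 min, both 25 °C | technique = fluorescence polarization, excitation 525 nm, emission 598 nm, BODIPY TMR filters | controls = S159A mutant high control, sample median low control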
HTRA1 inhibitor = HTRA1 serine protease inhibitors, primary screen, biochemical, fluorescence polarization, HTS | 340,000 compounds, 0.5% hits | Q92743 | AID 504803, 2011 | inhibition, % at 5.96 µM | recombinant HTRA1, FP-rhodamine activity-based probe; in the data active = inhibition above about 36%;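 note: 0% = enzyme with DMSO and 100% = wells lacking enzyme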
TCR CD3 inh = inhibitors of human TCR-CD3 interaction, primary screen, biochemical, fluorescence, TAMRA-labeled TCR probe; T-cell receptor (TCR); 360,000 compounds, 0.37% hits; inhibition, % at 9.4 µM; AID 651800, 2012; in the data active = inhibition above about 19%;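 note: recombinant mutant TCR 2C K166C tagged with TAMRA read by polarization; 0% = receptor in buffer alone and 100% = receptor with positive control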
rCAG RNA binder = binders of r(CAG) RNA repeats, primary screen, biochemical, fluorescence. inhibition, % at 3 µM. 370,000 compounds, 1.3% hits. r(CAG) RNA repeat, TO-PRO-1 dye displacement fluorescence;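 active = inhibition above the plate cutoff, the mean of all test compounds on that plate plus 3 SD, cut at about 35% in these data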;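 note: 0% = DMSO alone and 100% = 100 µM mitoxantrone as full dye displacement; higher means more dye released from RNA so lower well fluorescence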
SIAE primary = human SIAE inhibitors, primary screen, biochemical, fluorescence polarization, FP-Rh probe, 1536-well HTS. Sialate O-acetylesterase (Homo sapiens), Q9HAT2. SIAE FP-Rh probe binding. inhibition, % at 9.66 µM. 370,000 compounds, 0.69% hits. AID 1053197, 2014;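 active = inhibition above a cutoff: mean of compounds within the control limits plus 3 SD of those, cut at about 17% in these data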;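 note: 0% = plate median of compound wells and 100% = probe without SIAE protein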
Target sequence (Q9HAT2 whole entry, looked up): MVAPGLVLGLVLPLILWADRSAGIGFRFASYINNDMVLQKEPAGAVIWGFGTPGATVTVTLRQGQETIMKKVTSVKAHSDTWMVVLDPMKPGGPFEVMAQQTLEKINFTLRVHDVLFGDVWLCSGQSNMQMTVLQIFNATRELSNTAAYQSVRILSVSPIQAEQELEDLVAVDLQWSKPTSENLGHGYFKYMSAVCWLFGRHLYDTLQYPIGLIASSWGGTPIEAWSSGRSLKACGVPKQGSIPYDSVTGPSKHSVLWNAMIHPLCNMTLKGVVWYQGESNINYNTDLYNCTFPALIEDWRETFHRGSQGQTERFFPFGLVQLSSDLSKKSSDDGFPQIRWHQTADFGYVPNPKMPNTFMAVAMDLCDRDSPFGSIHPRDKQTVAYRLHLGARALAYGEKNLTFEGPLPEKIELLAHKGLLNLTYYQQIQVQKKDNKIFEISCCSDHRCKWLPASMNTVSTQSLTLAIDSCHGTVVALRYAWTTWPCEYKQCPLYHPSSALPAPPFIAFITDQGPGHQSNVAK
SIAE inh conf = human SIAE inhibitors, retest, confirmation, biochemical, fluorescence polarization, FP-Rh probe, triplicate. SIAE FP-Rh activity-based probe. shares compounds with SIAE primary. inhibition, % at 9.66 µM. 2,300 compounds, 13% hits. AID 1117263, 2014;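 active = mean inhibition of the replicates above the hit cutoff set in the primary screen, cut at about 17% in these data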;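 note: 0% = SIAE with DMSO and probe and 100% = probe without SIAE; inhibitors lower polarization as more probe stays unbound to SIAE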
* marks the source's active call; other numbers are inactive results. An excerpt weighted towards active compounds, which were near 2.5% of everything screened.

O=C1C=C(N2CCOCC2)c2ccccc2C1=O was read as ABHD4 inh 24, HTRA1 inhibitor 21, TCR CD3 inh 1, rCAG RNA binder 6 and SIAE primary -10.
For COC(=O)C1=C(C)NC(=O)/C1=C\c1cc(C)n(-c2ccccc2)c1C the results were ABHD4 inh 7, HTRA1 inhibitor 20, TCR CD3 inh -3, rCAG RNA binder 5 and SIAE primary 6.
`COC(=O)c1ccc(C)c(NC(=O)C(CCSC)NC(=O)c2cc(OC)c(OC)c(OC)c2)c1` (centres undefined) gave ABHD4 inh -1, HTRA1 inhibitor 0, TCR CD3 inh 4, rCAG RNA binder -3, SIAE primary 17* and SIAE inh conf -4.
Screening CC1CCCN(c2nc3ccccc3nc2C(C#N)S(=O)(=O)c2cccs2)C1 (centres undefined) returned ABHD4 inh 12, HTRA1 inhibitor 7, TCR CD3 inh -10, rCAG RNA binder 20 and SIAE primary 1.
`Cc1cc(C)nc(NS(=O)(=O)c2ccc(NS(=O)(=O)c3ccccc3)cc2)n1` gave ABHD4 inh -8, HTRA1 inhibitor 1, TCR CD3 inh 1, rCAG RNA binder 2 and SIAE primary 6.
Screening Cc1[nH]c2ccccc2c1CC(=O)Nc1ccc(Nc2ccncc2)cc1 returned ABHD4 inh 3, TCR CD3 inh -1, rCAG RNA binder 9, SIAE primary 34* and SIAE inh conf 25*.
For OCC[C@@H]1C[C@@H](O)[C@H](O)[C@]2(OCCc3ccccc32)O1 the results were ABHD4 inh 4, HTRA1 inhibitor -6, TCR CD3 inh 1, rCAG RNA binder 1 and SIAE primary -4.
Screening O=C(/C=C/c1ccc(Br)cc1)c1ccc(NC2=NCCCS2)cc1 returned ABHD4 inh -8, HTRA1 inhibitor -42, TCR CD3 inh 2, rCAG RNA binder 1, SIAE primary 40* and SIAE inh conf 8.
`CC(C(=O)O)c1ccc2c(c1)[nH]c1ccc(Cl)cc12` (centres undefined) gave ABHD4 inh -7, HTRA1 inhibitor -3, TCR CD3 inh 3, rCAG RNA binder 11 and SIAE primary 0.
Screening O=C(NC1CC1)c1cccc(S(=O)(=O)Nc2ccccc2F)c1 returned ABHD4 inh -2, HTRA1 inhibitor 1, TCR CD3 inh 9, rCAG RNA binder 2, SIAE primary 17* and SIAE inh conf -3.
`CCCc1nc2ccc(Cl)cn2c1Cc1ccc(C)cc1` gave ABHD4 inh 6, TCR CD3 inh 5, rCAG RNA binder 2, SIAE primary 18* and SIAE inh conf 4.
Screening COc1cc(OC)c(NC(=O)N2CCOCC2)cc1Cl returned ABHD4 inh 0, HTRA1 inhibitor 3, TCR CD3 inh -4, rCAG RNA binder -1, SIAE primary 25* and SIAE inh conf 2.
For COC(=O)[C@]12C[C@H](CC(=O)NCCCN3CCCC3=O)C(=O)N(Cc3ccccc3)C1=C[C@H](C(C)C)O[C@@H]2C1CC1 the results were ABHD4 inh 3, TCR CD3 inh 7, rCAG RNA binder -1, SIAE primary 20* and SIAE inh conf -3.
CCN(CC)CCn1c(=N)n(CCO)c2ccccc21 was read as ABHD4 inh 2, HTRA1 inhibitor -3, TCR CD3 inh -1, rCAG RNA binder -3, SIAE primary 21* and SIAE inh conf -7.
Screening Cc1ccc(S(=O)(=O)N(C)C)cc1NC(=O)c1sccc1Cl returned ABHD4 inh -2, HTRA1 inhibitor -1, TCR CD3 inh 0, rCAG RNA binder -2, SIAE primary 17* and SIAE inh conf -2.
For CC(=O)c1cccc(NC(=S)NC2CCCCC2)c1 the results were ABHD4 inh 5, HTRA1 inhibitor 7, TCR CD3 inh -2, rCAG RNA binder -1, SIAE primary 19* and SIAE inh conf -1.
`O=C(Nc1cc(S(=O)(=O)N2CCOCC2)ccc1N1CCCCC1)c1cc(-c2ccccn2)nc2ccccc12` gave ABHD4 inh -1, HTRA1 inhibitor -2, TCR CD3 inh -3, rCAG RNA binder 0, SIAE primary 18* and SIAE inh conf 9.
Screening COC(=O)C1C(=O)c2c(n[nH]c2C)CC1(C)C (centres undefined) returned ABHD4 inh -1, HTRA1 inhibitor 7, TCR CD3 inh 4, rCAG RNA binder -3, SIAE primary 19* and SIAE inh conf 1.
For COc1ccc(Cc2nnc(SCC(=O)Nc3c(C)cccc3C)[nH]c2=O)cc1 the results were ABHD4 inh 3, HTRA1 inhibitor 2, TCR CD3 inh 5, rCAG RNA binder 8 and SIAE primary 14.
Screening CNc1oc(Cc2cccc3ccccc23)nc1C#N returned ABHD4 inh -2, HTRA1 inhibitor 1, TCR CD3 inh -1, rCAG RNA binder 0, SIAE primary 18* and SIAE inh conf 2.
Screening O=CN1CCN(C=O)C(O)C1O (centres undefined) returned ABHD4 inh 5, HTRA1 inhibitor 2, TCR CD3 inh -3, rCAG RNA binder 0 and SIAE primary 1.
Screening Nc1sc(-c2ccccc2)cc1C(=O)NCCc1c[nH]c2ccccc12 returned ABHD4 inh 1, TCR CD3 inh -2, rCAG RNA binder 16, SIAE primary 26* and SIAE inh conf 8.
COc1cccc(C(NC(C)=O)c2ccc3cccnc3c2O)c1 (centres undefined) was read as ABHD4 inh 8, HTRA1 inhibitor 32, TCR CD3 inh -8, rCAG RNA binder 4 and SIAE primary 3.
O=C(Cn1cnc2c(cnn2-c2ccccc2)c1=O)c1ccc(Cl)cc1 was read as ABHD4 inh 10, HTRA1 inhibitor 2, TCR CD3 inh -5, rCAG RNA binder 0, SIAE primary 39* and SIAE inh conf 0.
`Oc1ccccc1-c1nc(NCC2CCCO2)c2ccccc2n1` (centres undefined) gave ABHD4 inh 1, HTRA1 inhibitor -24, TCR CD3 inh 12, rCAG RNA binder 21 and SIAE primary 2.
For O=C(Nc1ccc2c(c1)[nH]c(=O)c1ccccc12)C(F)(F)F the results were ABHD4 inh -2, HTRA1 inhibitor -4, TCR CD3 inh -6, rCAG RNA binder 4 and SIAE primary 0.
`O=C(Cn1c(=O)oc2cc(S(=O)(=O)N3CCCCC3)ccc21)N1CCCCC1` gave ABHD4 inh 1, HTRA1 inhibitor -2, TCR CD3 inh 2, rCAG RNA binder -4, SIAE primary 17* and SIAE inh conf 5.
